Source: ChEMBL document CHEMBL1144952 (J Med Chem, 2003)

What was measured:
Cannabinoid receptor 2 [1] = molecular target: T1, Cannabinoid receptor 2 (Homo sapiens, UniProt P34972); experiment: Percent Inhibition of binding at […] against human cannabinoid receptor 2 in chinese hamster ovary cells by using a radioligand WIN-55212-2 mesylate[57-3H]; type: cell-based; settings: CHO
Cannabinoid receptor 2 [2] = molecular target: T1, Cannabinoid receptor 2; experiment: Binding affinity against human cannabinoid receptor 2 in chinese hamster ovary cells using WIN-55212-2 mesylate[57-3H]; type: cell-based, CHO
Cannabinoid receptor 1 = Cannabinoid receptor 1 (Homo sapiens, UniProt P21554); experiment: Binding affinity of compound against human cannabinoid receptor 1 in chinese hamster ovary cells by using radioligand CP-55940; type: cell-based, CHO
Summary of the method: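 CHO-K1 membranes expressing human CB1; CP55,940 used as radiolabelled tracer (routinely 10 nM). Bound label collected by filtration and measured by scintillation counting.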

[3] = In vitro inhibitory concentration of compound against TNF-alpha release in human peripheral blood mononuclear cells was determined; type: functional
Summary of the method: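 PBMCs isolated by ficoll from healthy donor blood and plated at 1 × 10^6 cells/mL in RPMI with 10% FBS. Compounds were added for 30 min before stimulation with LPS (25 ng/mL final). After 6 h at 37 °C, supernatant TNF-α was measured by ELISA.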

Mus musculus [4] = experiment: Percentage reduction of serum TNF-alpha when dose of 50 mg/kg was administered orally in mice; type: functional; settings: route oral
Summary of the method: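 Female BALB/c mice, 6–8 weeks old, given compound by gavage in 50% propylene glycol/water 10 min before iv LPS (0.1 mL of 10 μg/mL in PBS). Serum TNF-α was measured by ELISA 60 min after LPS; 8 mice per group, mean ± SD.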

Mus musculus [5] = experiment: Effective dose of compound against inhibition of LPS stimulated TNF-alpha release when administered intravenously in mice; type: functional; settings: iv
Summary of the method: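 Female BALB/c mice, 6–8 weeks old. Compound in 10% propylene glycol/PBS was co-injected iv with LPS (E. coli O111:B4, 10 μg/mL in the dosing solution, 0.1 mL per mouse). Serum was taken 60 min later and TNF-α measured by ELISA; 8 mice per group, mean ± SD.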

Cannabinoid receptor 2 [6] = molecular target: T1, Cannabinoid receptor 2; experiment: Percent Inhibition of binding at 100 nM against human cannabinoid receptor 2 in chinese hamster ovary cells by using a radioligand WIN-55212-2 mesylate[57-3H]; type: cell-based; settings: CHO

T1 sequence (P34972 whole entry): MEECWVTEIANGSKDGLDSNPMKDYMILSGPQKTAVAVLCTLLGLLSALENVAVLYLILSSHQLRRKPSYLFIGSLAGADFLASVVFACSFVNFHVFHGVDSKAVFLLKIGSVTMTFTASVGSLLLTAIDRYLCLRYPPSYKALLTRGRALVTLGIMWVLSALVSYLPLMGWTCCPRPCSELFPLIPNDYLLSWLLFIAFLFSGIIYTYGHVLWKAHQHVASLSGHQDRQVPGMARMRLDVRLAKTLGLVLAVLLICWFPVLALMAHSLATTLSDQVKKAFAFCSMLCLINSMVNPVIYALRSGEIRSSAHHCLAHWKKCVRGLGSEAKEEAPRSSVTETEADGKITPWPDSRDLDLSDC
Chain of Cannabinoid receptor 1 (P21554 whole entry): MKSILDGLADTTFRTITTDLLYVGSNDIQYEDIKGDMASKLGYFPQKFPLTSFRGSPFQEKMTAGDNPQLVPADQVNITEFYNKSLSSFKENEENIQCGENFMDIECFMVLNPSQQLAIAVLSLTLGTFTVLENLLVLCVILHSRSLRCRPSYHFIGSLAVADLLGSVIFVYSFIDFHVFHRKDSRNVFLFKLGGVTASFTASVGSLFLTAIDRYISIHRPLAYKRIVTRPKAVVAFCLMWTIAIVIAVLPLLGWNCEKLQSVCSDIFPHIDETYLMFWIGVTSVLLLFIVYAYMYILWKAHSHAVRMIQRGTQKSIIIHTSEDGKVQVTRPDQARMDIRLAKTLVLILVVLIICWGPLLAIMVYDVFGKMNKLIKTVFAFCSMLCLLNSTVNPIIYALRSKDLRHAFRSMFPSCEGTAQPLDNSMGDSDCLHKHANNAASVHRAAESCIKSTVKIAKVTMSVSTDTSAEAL

| SMILES | inhibition (Cannabinoid receptor 2 [1]) [%] | Ki (Cannabinoid receptor 2 [2]) [nM] | Ki (Cannabinoid receptor 1) [nM] | IC50 [3] [nM] | Reduction (Mus musculus [4]) [%] | ED50 (Mus musculus [5]) [mg/kg] | inhibition (Cannabinoid receptor 2 [6]) [%] |
| --- | --- | --- | --- | --- | --- | --- | --- |
| COc1cccc2c3c(=O)n(C(c4ccccc4)c4ccccn4)ccc3n(CCN3CCOCC3)c12 (configuration not stated) | 13 | – | – | – | – | – | – |
| CCc1c(C(=O)NC2C(C)(C)[C@@H]3CC[C@@]2(C)C3)c2cccc(OC)c2n1CCN1CCOCC1 (some centres not stated) | – | 110 | – | – | – | – | – |
| COc1ccccc1Cn1ccc2c(c1=O)c1cccc(OC)c1n2CCN1CCOCC1 | – | 67 | 3700 | 7000 | – | – | – |
| COc1cccc2c(C(=O)NC3C(C)(C)[C@@H]4CC[C@@]3(C)C4)cn(CCN3CCOCC3)c12 (some centres not stated) | – | 11 | 245 | 13000 | – | – | – |
| COc1cccc2c(C(=O)NC3C(C)(C)[C@@H]4CC[C@@]3(C)C4)c(C)n(CCN3CCOCC3)c12 (some centres not stated) | – | 29 | 8 | 33000 | – | – | – |
| COc1cccc2c3c(=O)n([C@@H]4C(C)(C)[C@@H]5CC[C@@]4(C)C5)ccc3n(CCN3CCOCC3)c12 | – | 1 | 16 | 8000 | 61 | 2 | – |
| COc1cccc2c(C(=O)NC(c3ccccc3)c3ccccn3)nn(CCN3CCOCC3)c12 (configuration not stated) | – | 146 | 162 | 20000 | – | – | – |
| CCCc1c(C(=O)NC2C(C)(C)[C@@H]3CC[C@@]2(C)C3)c2cccc(OC)c2n1CCN1CCOCC1 (some centres not stated) | – | – | – | – | – | – | 6 |
| COc1cccc2c(C(=O)NC3C(C)(C)[C@@H]4CC[C@@]3(C)C4)nn(CCN3CCOCC3)c12 (some centres not stated) | – | 2 | 24 | 30000 | – | – | – |
| COc1cccc2c(C(=O)N(Cc3c(F)cccc3Cl)C(C)C)nn(CCN3CCOCC3)c12 | – | 69 | – | 36000 | – | – | – |
| COc1ccccc1CNC(=O)c1nn(CCN2CCOCC2)c2c(OC)cccc12 | – | 77 | – | 43000 | – | – | – |
